Here are results for 5 compounds from ChEMBL document CHEMBL1142266, “Structure-based virtual screening for the discovery of natural inhibitors for human rhinovirus coat protein” (J Med Chem, 2008).

Data set [1] can be described thus: Cytotoxicity against human HeLa cells after 72 hrs. It counts as cell-based.
Data set [2] in a line: Selectivity index, ratio of CC50 for HeLa cells to IC50 for HRV2 in HeLa cells. It counts as functional, Homo sapiens.
For data set [3], the system named is rhinovirus A2. The experiment in a line: Antiviral activity against HRV2 in HeLa cells. The note with it: Rhinovirus A. Type of data set: functional, organism-based. The gist of the method: (§1)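 Cytopathic-effect inhibition assays in HeLa cells infected with pleconaril-sensitive HRV-1A, -2, -14 or -16. Dose-dependent inhibition of virus-induced CPE was measured, and the 50% inhibitory concentration (IC50) was derived.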

The subject of the next data set is Human rhinovirus 1A. The experiment in a line: Antiviral activity against HRV1A in HeLa cells. Type of data set: functional, organism-based. The gist of the method: as §1
The subject of the next data set is rhinovirus B14. Briefly: Antiviral activity against HRV14 in HeLa cells. Type of data set: functional, organism-based. The gist of the method: as §1
Data set [4] deals with rhinovirus A16. Briefly: Antiviral activity against HRV16 in HeLa cells. It counts as functional, organism-based. The gist of the method:
as §1

In data set [5] the test system is rhinovirus A2. The experiment in a line: Inactivation of HRV2 assessed as reduction in plaque at 2.5 ug/ml after 1 hr. It counts as functional, organism-based. The gist of the method: (§2)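 Direct-inactivation test using a modified plaque-reduction format. HRV-2 was incubated with or without compound at 37 °C for 1 h, and the suspensions were then diluted 100-fold. Residual virus titer was determined by plaque assay on HeLa cells, with pleconaril run as positive control.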

For data set [6], the system named is rhinovirus A2. Briefly: Inhibition of HRV2 absorption on HeLa cells assessed as reduction in plaques at 2.5 ug/ml after 2 hrs. It counts as functional. The note with it: Rhinovirus A.
In data set [7] the test system is rhinovirus A2. The experiment in a line: Inactivation of HRV2 assessed as reduction in plaque at 0.25 ug/ml after 1 hr. Set-up: scale not given: the % may be the effect or the level left. It counts as functional. The gist of the method: as §2
Data set [8] has as its system rhinovirus A2. The experiment in a line: Inhibition of HRV2 absorption on HeLa cells assessed as reduction in plaques at 0.25 ug/ml after 2 hrs. It counts as functional. The conditions noted are these: Rhinovirus A.
In data set [9] the test system is rhinovirus A2. Briefly: Inhibition of HRV2 replication cycle progression. It counts as functional, organism-based. The conditions noted are these: Rhinovirus A.
Data set [10] relates to rhinovirus A16. Briefly: Inhibition of HRV16 replication cycle progression. It counts as functional, organism-based. The note with it: Rhinovirus A.
The nature of data set [11]: Selectivity for HRV2 over HRV16. It counts as functional.

Converted amounts (≈) assume the structure as drawn. The source made the active and inactive calls. The calls are words filed in the database; no cut-off is given here.

In data set [1], `C[C@H]1CC=C2[C@H](CC[C@H](O)C2(C)C)[C@@]1(C)COc1ccc2ccc(=O)oc2c1` [MICROLOBIDENE] gave a CC50 at 72 h of 10 µg/mL (≈ 26.1 µM). In addition, the “Ratio CC50/IC50” value in [2] was under 1. This compound yielded a 50% inhibitory concentration (IC50) in the data set on rhinovirus A2 [3] of over 10 µg/mL. Besides, the result in the data set on Human rhinovirus 1A, with rhinovirus B14 and in the data set with rhinovirus A16 [4] was inactive.

In data set [1], `C=C1CC[C@@H](O)C(C)(C)C1CC/C(C)=C/COc1ccc2ccc(=O)oc2c1` (some centres not stated) [FARNESIFEROL B] registered a CC50 at 72 h of 8.2 µg/mL (≈ 21.4 µM). Besides, the “Ratio CC50/IC50” value in [2] was found to be 8.2. The same compound returned an IC50 in the data set on rhinovirus A2 [3] of 1 µg/mL (≈ 2.61 µM). Also, the result in the data set with Human rhinovirus 1A, with rhinovirus B14 and in the data set with rhinovirus A16 [4] was inactive.

Take `CC(=O)O[C@H]1CC[C@]2(C)[C@H](CC[C@@](C)(O)[C@@H]2COc2ccc3ccc(=O)oc3c2)C1(C)C` [KELLARIN]: the cytotoxic concentration (CC50) at 72 h in data set [1] came to 15.5 µg/mL (≈ 35 µM). For the same compound, the “Ratio CC50/IC50” value in [2] is given as under 1. For the same compound, the IC50 in the data set on rhinovirus A2 [3] is over 15.5 µg/mL. For the same compound, the outcome with Human rhinovirus 1A, in the data set on rhinovirus B14 and in the data set with rhinovirus A16 [4] was inactive.

Regarding `C/C(=C\COc1ccc2ccc(=O)oc2c1)CCC1C(C)(C)[C@H]2CC[C@]1(C)O2` (some centres not stated) [FARNESIFEROL], it took 7.7 µg/mL (≈ 20.1 µM) to reach half-maximal cytotoxicity in [1] (CC50 at 72 h). In addition, the “Ratio CC50/IC50” value in data set [2] is listed as 8.02. For the same compound, the result with rhinovirus A2 [5], in the data set with Human rhinovirus 1A, with rhinovirus B14 and with rhinovirus A16 [4] was inactive. The inhibition at 2.5 µg/mL with rhinovirus A2 [6] stood at 35.2%. This compound came in with an IC50 in the data set with rhinovirus A2 [3] of 0.96 µg/mL (≈ 2.51 µM).

As for `Cc1cc(CCCOc2c(C)cc(-c3noc(C(F)(F)F)n3)cc2C)on1` [PLECONARIL], in data set [1], the 50% cytotoxic concentration (CC50) at 72 h is 12.6 µg/mL (≈ 33 µM). Also, the “Ratio CC50/IC50” value in [2] was 1260. Further, the Activity in the data set with rhinovirus A2 [7] was found to be 84.3%. The inhibition at 0.25 µg/mL in the data set on rhinovirus A2 [8] is 100%. In addition, the 50% effective concentration (EC50) in the data set with rhinovirus A2 [9] turned out to be 40 nM; in the data set with rhinovirus A16 [10] it was 570 nM. Moreover, the Selectivity ratio in data set [11] amounted to 10. The 50% inhibitory concentration (IC50) amounted to 0.01 µg/mL (≈ 0.0262 µM) with rhinovirus A2 [3], 0.02 µg/mL (≈ 0.0524 µM) in the data set with Human rhinovirus 1A, 0.02 µg/mL (≈ 0.0524 µM) in the data set on rhinovirus B14 (Rhinovirus B) and 0.02 µg/mL (≈ 0.0524 µM) in the data set on rhinovirus A16 [4] (Rhinovirus A).

Broadly, the CC50 is the concentration at which the toxic effect on the cells reaches its halfway point. As usually defined, the IC50 is the midpoint of a concentration-inhibition curve. The term inhibition denotes the percentage by which the read-out fell short of the control. One may read the EC50 as the concentration that produces a half-maximal response.
